Measurements reported in ChEMBL document CHEMBL5120760, “Terpenoids and Meroterpenoids from Cultures of Two Grass-Associated Species of Amylosporus (Basidiomycota)” (J Nat Prod, 2022).
Converted amounts (≈) assume the structure as drawn.

Experiments:
[1] = test system: Wickerhamomyces anomalus; assay: Antifungal activity against Pichia anomala DSM 6766 assessed as inhibition of fungal growth incubated for overnight by serial dilution method; assay type: functional, organism-based
[2] = test system: Mucor hiemalis; assay: Antifungal activity against Mucor hiemalis DSM 2656 assessed as inhibition of fungal growth incubated for overnight by serial dilution method; assay type: functional
[3] = test system: Schizosaccharomyces pombe; assay: Antifungal activity against Schizosaccharomyces pombe DSM 70572 assessed as inhibition of fungal growth incubated for overnight by serial dilution method; assay type: functional, organism-based
[4] = test system: Rhodotorula glutinis; assay: Antifungal activity against Rhodotorula glutinis DSM 10134 assessed as inhibition of fungal growth incubated for overnight by serial dilution method; assay type: functional, organism-based
[5] = test system: Staphylococcus aureus; assay: Antibacterial activity against Staphylococcus aureus DSM 346 assessed as inhibition of bacterial growth incubated for overnight by serial dilution method; assay type: functional
[6] = test system: L929; assay: Cytotoxicity against mouse L929 cells assessed as inhibition of cell proliferation incubated for 5 days by MTT assay; assay type: functional, cell-based; conditions: L929, 120 h
Procedure, shortened: (§1)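 Colorimetric MTT tetrazolium assay, with epothilone B (1 mg/mL stock) as the positive control. IC50 was determined.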

[7] = test system: KB 3-1; assay: Cytotoxicity against human KB 3-1 cells assessed as inhibition of cell proliferation incubated for 5 days by MTT assay; assay type: functional, cell-based; conditions: KB 3-1, 120 h; procedure, shortened: as §1
[8] = test system: Bacillus subtilis; assay: Antibacterial activity aginst Bacillus subtilis DSM 10 assessed as inhibition of bacterial growth incubated for overnight by serial dilution method; assay type: functional
[9] = test system: Micrococcus luteus; assay: Antibacterial activity against Micrococcus luteus DSM 1790 assessed as inhibition of bacterial growth incubated for overnight by serial dilution method; assay type: functional
[10] = test system: Escherichia coli; assay: Antibacterial activity against Escherichia coli DSM 1116 assessed as inhibition of bacterial growth incubated for overnight by serial dilution method; assay type: functional
[11] = test system: Chromobacterium violaceum; assay: Antibacterial activity against Chromobacterium violaceum DSM 30191 assessed as inhibition of bacterial growth incubated for overnight by serial dilution method; assay type: functional
[12] = test system: Mycolicibacterium smegmatis; assay: Antibacterial activity against Mycobacterium smegmatis ATCC 700084 assessed as inhibition of bacterial growth incubated for overnight by serial dilution method; assay type: functional
[13] = test system: Pseudomonas aeruginosa; assay: Antibacterial activity against Pseudomonas aeruginosa PA 14 assessed as inhibition of bacterial growth incubated for overnight by serial dilution method; assay type: functional, organism-based
[14] = test system: SK-OV-3; assay: Cytotoxicity against human SK-OV-3 cells assessed as inhibition of cell proliferation incubated for 5 days by MTT assay; assay type: functional, cell-based; conditions: SK-OV-3, 120 h; procedure, shortened: as §1

| Compound | MIC [2] [µg/mL] | MIC [5] [µg/mL] | IC50 [6] [µM] | IC50 [7] [µM] | MIC [8] [µg/mL] | further results |
| --- | --- | --- | --- | --- | --- | --- |
| NYSTATIN | 16.7 |  |  |  |  | MIC [1]: 16.7 µg/mL; MIC [3]: 16.7 µg/mL; MIC [4]: 4.2 µg/mL |
| CC(C)=CCc1c(C)cc(O)c(CC=C(C)C)c1O | 33.3 (≈ 128 µM) | 33.3 (≈ 128 µM) | 53.8 | 57.7 | 33.3 (≈ 128 µM) |  |
| CC(C)=CCc1c(C)c(C(=O)O)c(O)c(CC=C(C)C)c1O | 66.7 (≈ 219 µM) | 66.7 (≈ 219 µM) | 59.2 | 42.7 | 66.7 (≈ 219 µM) |  |
| CN(C)[C@@H]1C(=O)C(C(N)=O)=C(O)[C@@]2(O)C(=O)C3=C(O)c4c(O)cccc4[C@@](C)(O)[C@H]3[C@H](O)[C@@H]12 |  | 0.4 (≈ 0.869 µM) |  |  | 3.33 (≈ 7.23 µM) | MIC [9]: 0.83 µg/mL (≈ 1.8 µM); MIC [10]: 8.3 µg/mL (≈ 18 µM); MIC [11]: 1.7 µg/mL (≈ 3.69 µM) |
| NC[C@H]1O[C@H](O[C@H]2[C@H](O)[C@@H](O[C@H]3O[C@H](CO)[C@@H](O)[C@H](N)[C@H]3O)[C@H](N)C[C@@H]2N)[C@H](O)[C@@H](O)[C@@H]1O [KANAMYCIN] |  |  |  |  |  | MIC [12]: 1.7 µg/mL (≈ 3.51 µM) |
| CC(C)=CCC/C(C)=C/Cc1c(O)cc(C)c(C(=O)O)c1O |  | 66.7 (≈ 219 µM) |  |  | 66.7 (≈ 219 µM) |  |
| C/C(=C\c1csc(C)n1)[C@@H]1C[C@@H]2O[C@]2(C)CCC[C@H](C)[C@H](O)[C@@H](C)C(=O)C(C)(C)[C@@H](O)CC(=O)O1 [PATUPILONE] |  |  | 0.0014 | 6.9e-05 |  |  |
| CC(C)=CCC/C(C)=C/Cc1c(O)cc(C)c(C=O)c1O | 16.7 (≈ 57.8 µM) | 8.33 (≈ 28.9 µM) | 66 | 62.5 | 4.2 (≈ 14.6 µM) | MIC [9]: 33.3 µg/mL (≈ 116 µM) |
| GENTAMICIN |  |  |  |  |  | MIC [13]: 0.4 µg/mL |
| CC(C)=CCC/C(C)=C/Cc1c(O)c(Cl)c(C)c(C=O)c1O | 33.3 (≈ 103 µM) | 1.04 (≈ 3.22 µM) | 18 | 7.7 | 2.1 (≈ 6.5 µM) | IC50 [14]: 5.6 µM |
